Reference: ChEMBL document CHEMBL1125695, “Potential anti-AIDS drugs. Lipophilic, adenosine deaminase-activated prodrugs” (J Med Chem, 1991)

Tests used:
[1] = Partition coefficient (logP); format: physicochemical; conditions: octanol/water
How it was run: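 Microscale shake-flask method: compound from DMSO stock into 1.0 mL octanol-saturated 0.01 M potassium phosphate pH 7.0, then mixed with 1.0 mL buffer-saturated n-octanol at 24–26 °C. Stood 15 min, phases centrifuged, each analysed by HPLC. P is the octanol/buffer peak-area ratio; mean ± SD of three independent determinations.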

[2] = (§1) Anti-HIV activity (% toxicity) in ATH-8 cells at 5 uM; format: cell-based; conditions: human, ath-8, 5 µM
How it was run: (§2)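 CD4+ ATH8 cells (200 000) exposed 1 h to cell-free HIV-1/IIIB, 43 TCID50 (1087 for one analogue), resuspended in 2 mL IL-2 medium with 15% fetal calf serum, cultured at 37 °C in 5% CO2 with or without compound; dCF alone 5 μM. Day 8 viable cells counted by dye exclusion. % protection and % toxicity computed versus infected-untreated and uninfected-untreated cells; ≤0 given as 0%. Minimum two separate experiments; representative test reported.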

[3] = (§3) Anti-HIV activity (%toxicity) in ATH-8 cells at 5 uM; format: cell-based; conditions: human, ath-8, 5 µM; how it was run: as §2
[4] = as §3; format: cell-based; conditions: human, ath-8, 5 µM; how it was run: as §2; remark: listed apart in the source
[5] = as §3; format: cell-based; conditions: human, ath-8, 5 µM; how it was run: as §2; remark: listed apart in the source
[6] = Anti-HIV activity (%protection) in ATH-8 cells at 5 uM in absence of 2''-deoxycoformycin at 20 uM; format: functional, Homo sapiens; how it was run: as §2
[7] = Anti-HIV activity (%protection) in ATH-8 cells at 5 uM in absence of 2''-deoxycoformycin at 0 uM; format: functional, Homo sapiens; how it was run: as §2
[8] = Anti-HIV activity (%protection) in ATH-8 cells at 5 uM in absence of 2''-deoxycoformycin at 100 uM; format: functional, Homo sapiens; how it was run: as §2
[9] = Anti-HIV activity (%protection) in ATH-8 cells at 5 uM in absence of 2''-deoxycoformycin at 50 uM; format: functional, Homo sapiens; how it was run: as §2
[10] = Anti-HIV activity (%protection) in ATH-8 cells at 5 uM in absence of 2'-deoxycoformycin at 5 uM; format: functional, Homo sapiens; how it was run: as §2
[11] = as §1; format: cell-based; conditions: human, ath-8, 5 µM; how it was run: as §2; remark: listed apart in the source
[12] = (§4) Anti-HIV activity in ATH-8 cells at 5 uM in absence of 2''-deoxycoformycin at 20 uM; format: cell-based; conditions: human, ath-8, 5 µM; how it was run: as §2
[13] = as §4; format: functional, Homo sapiens; how it was run: as §2
[14] = Kinetic parameter Vmax at pH 7.4 and 37 degree Centigrade; format: ADME
How it was run: (§5)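 Calf intestinal mucosa adenosine deaminase with dideoxynucleoside substrates in 0.01 M Tris pH 7.4 at 37 °C. Aliquots quenched with cold 2 μM 2'-deoxycoformycin, ultrafiltered, and substrate loss followed by reversed-phase HPLC (CH3CN in pH 7.0 phosphate). Relative rates taken at 50 μM substrate with 0.7 unit/mL enzyme, referenced to ddA = 100.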

[15] = Kinetic parameter relative rate measured at 50 uM at pH 7.4 and 37 degree Centigrade; format: ADME; conditions: pH 7.4, 50 µM; how it was run: as §5
[16] = Anti-HIV activity (% toxicity) in ATH-8 cells at 5 uM in absence of 2'-deoxycoformycin at 20 uM; format: cell-based; conditions: human, ath-8, 5 µM; how it was run: as §2
[17] = Anti-HIV activity (% toxicity) in ATH-8 cells at 5 uM in absence of 2'-deoxycoformycin at 5 uM; format: cell-based; conditions: human, ath-8, 5 µM; how it was run: as §2
[18] = Anti-HIV activity (% toxicity) in ATH-8 cells at 5 uM in absence of 2'-deoxycoformycin at 50 uM; format: cell-based; conditions: human, ath-8, 5 µM; how it was run: as §2
[19] = Anti-HIV activity (% toxicity) in ATH-8 cells at 5 uM in presence of 2'-deoxycoformycin at 0 uM; format: cell-based; conditions: human, ath-8, 5 µM; how it was run: as §2
[20] = Anti-HIV activity (% toxicity) in ATH-8 cells at 5 uM in presence of 2'-deoxycoformycin at 10 uM; format: cell-based; conditions: human, ath-8, 5 µM; how it was run: as §2
[21] = Anti-HIV activity (% toxicity) in ATH-8 cells at 5 uM in presence of 2'-deoxycoformycin at 100 uM; format: cell-based; conditions: human, ath-8, 5 µM; how it was run: as §2
[22] = Anti-HIV activity (% toxicity) in ATH-8 cells at 5 uM in presence of 2'-deoxycoformycin at 20 uM; format: cell-based; conditions: human, ath-8, 5 µM; how it was run: as §2
[23] = Anti-HIV activity (% toxicity) in ATH-8 cells at 5 uM in presence of 2'-deoxycoformycin at 5 uM; format: cell-based; conditions: human, ath-8, 5 µM; how it was run: as §2
[24] = Anti-HIV activity (% toxicity) in ATH-8 cells at 5 uM in presence of 2'-deoxycoformycin at 50 uM; format: cell-based; conditions: human, ath-8, 5 µM; how it was run: as §2
[25] = Anti-HIV activity (% toxicity) in ATH-8 cells at 5 uM in absence of 2'-deoxycoformycin at 0 uM; format: cell-based; conditions: human, ath-8, 5 µM; how it was run: as §2
[26] = Anti-HIV activity (% toxicity) in ATH-8 cells at 5 uM in absence of 2'-deoxycoformycin at 10 uM; format: cell-based; conditions: human, ath-8, 5 µM; how it was run: as §2
[27] = Anti-HIV activity (% toxicity) in ATH-8 cells at 5 uM in absence of 2'-deoxycoformycin at 100 uM; format: cell-based; conditions: human, ath-8, 5 µM; how it was run: as §2
[28] = Anti-HIV activity (% protection) in ATH-8 cells at 5 uM in absence of 2'-deoxycoformycin at 100 uM; format: functional, Homo sapiens; how it was run: as §2
[29] = Anti-HIV activity (% protection) in ATH-8 cells at 5 uM in absence of 2'-deoxycoformycin at 20 uM; format: functional, Homo sapiens; how it was run: as §2
[30] = Anti-HIV activity (% protection) in ATH-8 cells at 5 uM in absence of 2'-deoxycoformycin at 50 uM; format: functional, Homo sapiens; how it was run: as §2
[31] = Anti-HIV activity (% protection) in ATH-8 cells at 5 uM in absence of 2''-deoxycoformycin at 5 uM; format: functional, Homo sapiens; how it was run: as §2
[32] = Anti-HIV activity (% protection) in ATH-8 cells at 5 uM in presence of 2'-deoxycoformycin at 0 uM; format: functional, Homo sapiens; how it was run: as §2
[33] = Anti-HIV activity (% protection) in ATH-8 cells at 5 uM in presence of 2'-deoxycoformycin at 10 uM; format: functional, Homo sapiens; how it was run: as §2
[34] = Anti-HIV activity (% protection) in ATH-8 cells at 5 uM in presence of 2'-deoxycoformycin at 100 uM; format: functional, Homo sapiens; how it was run: as §2
[35] = Anti-HIV activity (% protection) in ATH-8 cells at 5 uM in presence of 2'-deoxycoformycin at 20 uM; format: functional, Homo sapiens; how it was run: as §2
[36] = Anti-HIV activity (% protection) in ATH-8 cells at 5 uM in presence of 2'-deoxycoformycin at 5 uM; format: functional, Homo sapiens; how it was run: as §2
[37] = Anti-HIV activity (% protection) in ATH-8 cells at 5 uM in presence of 2'-deoxycoformycin at 50 uM; format: functional, Homo sapiens; how it was run: as §2
[38] = Anti-HIV activity (% protection) in ATH-8 cells at 5 uM in absence of 2'-deoxycoformycin at 0 uM; format: functional, Homo sapiens; how it was run: as §2
[39] = Anti-HIV activity (% protection) in ATH-8 cells at 5 uM in absence of 2'-deoxycoformycin at 10 uM; format: functional, Homo sapiens; how it was run: as §2

O=C(Nc1ncnc2c1ncn2C1OC(CO)CC1F)c1ccccc1 (configuration not stated)
logP [1]: 0.73 | Toxicity [2]: 8% | Toxicity [3]: 0% | Toxicity [4]: 0% | Toxicity [5]: 0% | Protection [6]: 30% | Protection [7]: 0% | Protection [8]: 21% | Protection [9]: 29% | Protection [10]: 8% | Toxicity [11]: 2%

OCC1CC(F)C(n2cnc3cncnc32)O1 (configuration not stated)
logP [1]: -0.4

Nc1c2ncn(C3OC(CO)CC3F)c2nc[n+]1[O-] (configuration not stated)
logP [1]: -1.38

O=c1[nH]cnc2c1ncn2[C@H]1CC[C@@H](CO)O1 [DIDANOSINE]
Toxicity [12]: 0% | Protection [13]: 100%

CNc1nc(C)nc2c1ncn2[C@@H]1O[C@H](CO)C[C@@H]1F
logP [1]: 0.64

CNc1ncnc2c1ncn2C1OC(CO)CC1F (configuration not stated)
logP [1]: 0.27 | Vmax [14]: 0.00055 µmol/min/unit | Relative rate [15]: 0.04 | Toxicity [16]: 0% | Toxicity [17]: 0% | Toxicity [18]: 6% | Toxicity [19]: 11% | Toxicity [20]: 7% | Toxicity [21]: 70% | Toxicity [22]: 0% | Toxicity [23]: 3% | Toxicity [24]: 46% | Toxicity [25]: 0% | Toxicity [26]: 0% | Toxicity [27]: 44% | Protection [28]: 27% | Protection [29]: 32% | Protection [30]: 37% | Protection [31]: 13% | Protection [32]: 0% | Protection [33]: 2% | Protection [34]: 0% | Protection [35]: 0% | Protection [36]: 1% | Protection [37]: 0% | Protection [38]: 0% | Protection [39]: 24%

Nc1ccn([C@H]2CC[C@@H](CO)O2)c(=O)n1 [ZALCITABINE]
logP [1]: -1.33

Cc1cn([C@H]2C[C@H](N=[N+]=[N-])[C@@H](CO)O2)c(=O)[nH]c1=O [ZIDOVUDINE]
logP [1]: 0.05

Nc1ncnc2c1ncn2[C@H]1CC[C@@H](CO)O1
logP [1]: -0.29 | Vmax [14]: 1.32 µmol/min/unit | Relative rate [15]: 100 | Toxicity [20]: 22% | Toxicity [26]: 0% | Protection [33]: 86% | Protection [39]: 100%

OCC1CC(F)C(n2cnc3c(O)ncnc32)O1 (configuration not stated)
logP [1]: -1.21

Cc1nc(N)c2ncn([C@@H]3O[C@H](CO)C[C@@H]3F)c2n1
logP [1]: 0.12

OCC1CC(F)C(n2cnc3c(Cl)ncnc32)O1 (configuration not stated)
logP [1]: 0.32 | Vmax [14]: 0.026 µmol/min/unit | Relative rate [15]: 0.06 | Toxicity [16]: 26% | Toxicity [18]: 46% | Toxicity [19]: 14% | Toxicity [20]: 49% | Toxicity [21]: 72% | Toxicity [22]: 58% | Toxicity [24]: 56% | Toxicity [25]: 0% | Toxicity [26]: 5% | Toxicity [27]: 52% | Protection [28]: 35% | Protection [29]: 57% | Protection [30]: 53% | Protection [32]: 3% | Protection [33]: 15% | Protection [34]: 17% | Protection [35]: 11% | Protection [37]: 14% | Protection [38]: 0% | Protection [39]: 48%

Cc1nc2c(N)ncnc2n1C1OC(CO)CC1F (configuration not stated)
logP [1]: 0.1

Nc1ncnc2c1ncn2[C@@H]1O[C@H](CO)C[C@@H]1F [LODENOSINE]
Vmax [14]: 0.23 µmol/min/unit | Relative rate [15]: 6 | Toxicity [16]: 0% | Toxicity [18]: 0% | Toxicity [19]: 11% | Toxicity [22]: 17% | Toxicity [24]: 54% | Toxicity [25]: 0% | Protection [29]: 70% | Protection [30]: 84% | Protection [32]: 0% | Protection [35]: 68% | Protection [37]: 48% | Protection [38]: 0%
